HSF1 inhib: HSF1 inhibitors in luciferase reporter cells, primary screen, cell-based, NIH3T3, luminescence; AID 2098, 2009; NIH3T3-HGL HSE-luciferase, MG132-induced, luminescence 8 h; stronger effect = lower value; activity change, negative = inhibition, % at 7.5 µM (by protocol); 300,000 compounds, 0.77% hits;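 active = more than half of replicate wells show activity change below -50%, luminescence cut by over half; inconclusive = some wells, but at most half, below -50%; inactive = no replicate well below -50%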;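 also: luciferase reports HSF-1 transcriptional activity via heat shock element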
Hsp70 activator: Hsp70 transcriptional activators, primary screen, cell-based, HeLa, Hsp70 promoter luciferase, luminescence, 10 µM; 200,000 compounds, 0.04% hits; activation, % at 10 µM; AID 1203, 2008; HeLa Hsp70 promoter luciferase reporter; scaled: vehicle 0, proteasome-inhibitor control 100%;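 active = activation above the mean across all tested compounds plus 3 SD, cutoff set per campaign, cut at about 5.5% in these data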
HSF-1 act: HSF-1 activators, primary screen, NIH3T3-HGL cells, MG132 stress, luminescence, single point; AID 504408, 2011; NIH3T3-HGL HSF-1 luciferase reporter, 8 h; 100% = twice DMSO control signal; activation, % at 9 µM; 300,000 compounds, 1.7% hits;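 active = mean replicate activation of at least 50% with a set share of replicates each reaching 50%; inconclusive = only one of those two conditions met; inactive = mean below 50% and too few replicates reaching it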
T cruzi inh: inhibitors of intracellular T. cruzi growth, primary screen, luminescence, NIH3T3 host cells | T. cruzi beta-gal in NIH3T3, 90 h | AID 1885, 2009 | inhibition, % (concentration not given with the values) | 300,000 compounds, 1.4% hits;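 active = mean inhibition across valid replicates above about 55%, limit read from the data; inconclusive = mean below that limit but half or more replicates reach it; inactive = mean below it, under half of replicates reach it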;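 also: signal also drops with host cell toxicity which is not excluded here; higher percent means less beta-gal luminescence so fewer parasites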
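Material: NIH/3T3 host cells with β-galactosidase reporter T. cruzi; Input: 5,000 host fibroblasts per well; Medium: DMEM, 2% fetal bovine serum; Compound: 50 nL DMSO compound solution per well; Schedule: 3 h host attachment, then at least 90 h co-culture; Detection: luminescent β-galactosidase signal after 60 min lysis.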
Lmaj promast: Leishmania major promastigote growth inhibition, primary screen. Leishmania major promastigotes, resazurin fluorescence viability. inhibition, % at 10 µM. 200,000 compounds, 9% hits; in the data active = inhibition above about 50%;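 also: promastigotes grown with compound for 44 hours at 28 °C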
Each line names hits and unclear results; the compound was inactive in the other large screens. The sample as a whole holds a higher share of hits than the screen did.

CCOC(=O)c1ccc(CNCc2ccc(C)cc2)cc1	Lmaj promast 79
CN(Cc1ccc(C(C)(C)C)cc1)C(=O)c1ccc2c(=O)n3c(nc2c1)CCC3	none (no result: Hsp70 activator, Lmaj promast)
CCOC(=O)N1CCN(C(=O)CSCc2ccccc2)CC1	Lmaj promast 51
Cc1ccc(N2CCN(CC3CC=CCC3)CC2)cc1 (stereo not given)	Lmaj promast 97
CO/N=C/NC(=O)c1ccc([N+](=O)[O-])c(CS(=O)(=O)c2ccc(Cl)cc2)c1	none
O=C(NC(=S)NNC(=O)[C@H]1C[C@@H]1c1ccccc1)c1cccc(F)c1	T cruzi inh 58 (no result: Hsp70 activator, Lmaj promast)
Cc1cc2c(cc1C)CN(c1ccccc1)C2	HSF-1 act 56 (no result: Hsp70 activator, Lmaj promast)
COc1ccc2nc(Nc3nc(CSc4nc5ccccc5s4)cc(=O)[nH]3)nc(C)c2c1	none (no result: Hsp70 activator, Lmaj promast)
Cc1cc(N2CCCCC2)n2ncc(-c3ccccc3)c2n1	none
CC(=O)c1ccc(N2CCN(S(=O)(=O)c3c(C)[nH]c(C)c3C(=O)N3CCCCC3)CC2)cc1	none (no result: Hsp70 activator, Lmaj promast)
COc1ccc(C(=O)N/C(=C\c2ccc3c(c2)OCO3)C(=O)Nc2cccc(C(=O)O)c2)cc1	none
O=c1c(Cl)c2oc3ccccc3nc-2c2ccccc12	Lmaj promast 81
CC(C)C(=O)Nc1ccc(S(=O)(=O)N2CCC(c3nc4ccccc4[nH]3)CC2)cc1	none (no result: Hsp70 activator, Lmaj promast)
Cc1ccc(Nc2c(-c3ccccn3)nc3ccc(C)cn23)cc1	Lmaj promast 101
CC(C)CC1CC(C)(c2csc(NNC(=O)c3ccccc3)n2)OC1=O (stereo not given)	none
O=C(c1ccccc1)N1CCN(c2ccc([N+](=O)[O-])c(NCC3CCCO3)c2)CC1 (stereo not given)	none
COc1ccc(C(=O)/C=C/c2ccccc2OC)c(OC(=O)c2ccc([N+](=O)[O-])cc2)c1	HSF-1 act inconclusive, Lmaj promast 56.3
CN(C)/C=N/c1ncn(-c2ncc(C(F)(F)F)cc2Cl)n1	none
COc1ccccc1C(=O)NC(=O)COC(=O)c1cccc(C)c1O	none (no result: Hsp70 activator, Lmaj promast)
Nc1ccccc1N1C(=O)c2cccc3cccc(c23)C1=O	none (no result: Hsp70 activator, Lmaj promast)
COCCN1CCCC(CNCc2cn(C)nc2-c2ccc(Oc3ccccc3)cc2)C1 (stereo not given)	Lmaj promast 95.3
COc1ccc(NC(=S)N(CCCN2CCN(C)CC2)Cc2cccs2)cc1	none
CC(C)(Oc1ccc(Cl)cc1)C(=O)Nc1ccc2oc(-c3ccncc3)nc2c1	HSF-1 act 110
O=C(CSc1nc2ccccc2[nH]1)N1c2ccccc2Sc2ccccc21	none
CCN1CCN(c2nc(N)c([N+](=O)[O-])c(Nc3ccc(C)cc3)n2)CC1	none
COc1ccc(NC(=S)N2CCN(C/C=C/c3ccccc3)CC2)c(OC)c1	none
OC(COc1ccccc1)Cn1c2ccccc2c2ccccc21 (stereo not given)	Lmaj promast 69.6
CCOC(=O)c1[nH]c2ccc(F)cc2c1NC(=O)CN1CCc2cc(OC)c(OC)cc2C1	none
O=C1CN(C(=O)COC(=O)CNS(=O)(=O)/C=C/c2ccccc2)c2ccccc2N1	none
CCN(Cc1ccccc1)C(=O)c1nn(-c2ccc(OC)cc2)c(=O)c2c1c1ccccc1n2C	Lmaj promast 50
CCCCCCCCSc1nnc(CSc2nc3nc(C)cc(C)n3n2)o1	Lmaj promast 67
c1ccc(OCCn2cnc3ccccc32)cc1	Lmaj promast 52
Cc1ccc(Nc2cc(-n3nc(C)cc3C)ncn2)c(C)c1	none
OC1OC[C@@H](O)[C@H](O)[C@H]1O (stereo not given in full)	HSF1 inhib -72 (no result: Hsp70 activator, Lmaj promast)
COc1ccc(OCc2cc(C(=O)N(C)CCC3CCOCC3)no2)c(Cl)c1	HSF-1 act 77 (no result: Hsp70 activator, Lmaj promast)
Cc1onc(-c2ccc(Cl)cc2Cl)c1-c1csc(N/N=C/c2ccccc2Cl)n1	T cruzi inh 62 (no result: Hsp70 activator, Lmaj promast)

Compound activity from PubChem.
